Experimental findings from ChEMBL document CHEMBL5346864, “Identification of L. infantum trypanothione synthetase inhibitors with leishmanicidal activity from a (non-biased) in-house chemical library” (Eur J Med Chem, 2022) are described below.

Each structure is given as a SMILES string. Active and inactive are the calls of the source. The rule behind the calls is not given here. Where only a bound is given, the exact number is not on record here.

The test system of series [1] is Leishmania infantum. Description: Leishmanicidal activity against Leishmania infantum axenic amastigotes (MCAN/ES/89/IPZ229/1/89) assessed as inhibition of parasite proliferation measured after 24 hrs by resazurin dye based fluorescence analysis. Particulars: MCAN/ES/89/IPZ229/1/89, 24 h. It counts as functional, organism-based. In a few lines:
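L. infantum MCAN/ES/89/IPZ229/1/89 axenic amastigotes (M199-based medium, pH 5.4, 37 °C) from log cultures seeded at 10^6/mL and treated 24 h at 37 °C. Resazurin added for a further 24 h; fluorescence read at ex 560/em 590 nm, normalized to vehicle, EC50 from two-parameter fit; triplicate in three independent experiments.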
(In general: Resazurin is reduced to fluorescent resorufin, in cell work by metabolically active cells.)

For series [2], the system named is Leishmania infantum. Description: Anti-leishmanial activity against GFP-expressing Leishmania infantum axenic amastigotes infected in human THP-1 cells assessed as reduction in live intracellular GFP+ amastigotes measured after 72 hrs by fluorescence based analysis. It is filed as functional, organism-based. Particulars: THP-1, 72 h. In a few lines: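 THP-1 monocytes differentiated 24 h with 100 ng/mL PMA, infected 24 h with GFP-expressing L. infantum axenic amastigotes (5 × 10^6/mL), non-internalized parasites removed by washes and a 24 h horse-serum challenge. Treatment for 72 h at 37 °C in RPMI with 10% horse serum. SDS lysis; live (propidium iodide-negative) GFP+ amastigotes counted by flow cytometry, normalized to vehicle, EC50 by two-parameter fit; three independent experiments.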

Series [3] is described as follows: Cytotoxicity against human HepG2 cells assessed as reduction in cell proliferation measured after 72 hrs by crystal violet staining based analysis. It is filed as toxicity.
Series [4] is described as follows: Selectivity index, ratio of CC50 for cytotoxicity against human HepG2 cells to EC50 for Anti-Leishmanial activity against GFP-expressing Leishmania infantum axenic amastigotes infected in human THP-1 cells. It counts as toxicity, cell-based. The note with it: read-out: Ratio CC50/EC50.
Series [5] relates to Leishmania infantum. The experiment in a line: Induction of plasma membrane depolarization in Leishmania infantum axenic amastigotes at 1 uM incubated for 2 hrs by DiBAC4(3)-derived flow cytometry.
The test system of series [6] is Leishmania infantum. Description: Induction of mitochondrial inner membrane depolarization in Leishmania infantum axenic amastigotes at 5 uM incubated for 2 hrs by TMRM-derived flow cytometry.
The subject of series [7] is Leishmania infantum. The experiment in a line: Increase in the intracellular superoxide radical concentration in Leishmania infantum axenic amastigotes at 1 uM incubated for 2 hrs by DHE-derived flow cytometry. It is filed as functional, cell-based. (In general: A flow cytometer gives signals particle by particle.)
A short description of series [8]: Inhibition of N-terminal His6-tagged recombinant Leishmania infantum promastigotes (MCAN/ES/89/IPZ229/1/89) TryS expressed in Escherichia coli BL21(DE3) Rossetta by BIOMOL Green reagent based assay. Put shortly: (§1)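 Recombinant His-LiTryS at 25 nM final, 100 mM HEPES pH 8, 0.5 mM EDTA, 10 mM MgCl2, 100 µM DTT, 2% DMSO, 37 °C, 30 min. Saturating substrates: 150 µM ATP, 100 µM GSH, 2 mM Spd or 500 µM GspdSH. […] Phosphate via BIOMOL Green, A650; 6-point curves, triplicate, three experiments.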

A short description of series [9]: Inhibition of N-terminal His6-tagged recombinant Leishmania infantum promastigotes (MCAN/ES/89/IPZ229/1/89) TryS expressed in Escherichia coli BL21(DE3) Rossetta using saturating concentrations of ATP, GSH and Spd as substrate measured after 30 mins by BIOMOL Green reagent based assay. Put shortly:
as §1

Series [10] is described as follows: Inhibition of N-terminal His6-tagged recombinant Leishmania infantum promastigotes (MCAN/ES/89/IPZ229/1/89) TryS expressed in Escherichia coli BL21(DE3) Rossetta using saturating concentrations of GSH and Spd and Km concentration of ATP as substrate measured after 30 mins by BIOMOL Green reagent based assay.
Series [11] in a line: Inhibition of N-terminal His6-tagged recombinant Leishmania infantum promastigotes (MCAN/ES/89/IPZ229/1/89) TryS expressed in Escherichia coli BL21(DE3) Rossetta using saturating concentrations of ATP and Spd and Km concentration of GSH as substrate measured after 30 mins by BIOMOL Green reagent based assay.
Series [12] in a line: Inhibition of N-terminal His6-tagged recombinant Leishmania infantum promastigotes (MCAN/ES/89/IPZ229/1/89) TryS expressed in Escherichia coli BL21(DE3) Rossetta using saturating concentrations of ATP and GSH and Km concentration of Spd as substrate measured after 30 mins by BIOMOL Green reagent based assay.
A short description of series [13]: Inhibition of N-terminal His6-tagged recombinant Leishmania infantum promastigotes (MCAN/ES/89/IPZ229/1/89) TryS expressed in Escherichia coli BL21(DE3) Rossetta using saturating concentrations of ATP, GSH and GspdSH as substrate measured after 30 mins by BIOMOL Green reagent based assay. Put shortly:
as §1

Series [14] in a line: Inhibition of N-terminal His6-tagged recombinant Leishmania infantum promastigotes (MCAN/ES/89/IPZ229/1/89) TryS expressed in Escherichia coli BL21(DE3) Rossetta using saturating concentrations of ATP and GSH and Km concentration of GspdSH as substrate measured after 30 mins by BIOMOL Green reagent based assay.
The nature of series [15]: Competitive inhibition of N-terminal His6-tagged recombinant Leishmania infantum promastigotes (MCAN/ES/89/IPZ229/1/89) TryS expressed in Escherichia coli BL21(DE3) Rossetta with fixed concentration of ATP and GSH and varying concentrations of GspdSH as substrate measured after 30 mins by Lineweaver-Burk double-reciprocal plot analysis. In a few lines:
(§2)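 Recombinant His-tagged LiTryS (62.5 nM added to start) in 100 mM HEPES pH 8, 50 µL, 37 °C, 30 min; phosphate read with BIOMOL Green at 650 nm. Four inhibitor concentrations crossed with four varied substrate levels, no enzyme preincubation. […] Lineweaver-Burk analysis, three experiments.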

Series [16] can be described thus: Competitive inhibition of N-terminal His6-tagged recombinant Leishmania infantum promastigotes (MCAN/ES/89/IPZ229/1/89) TryS expressed in Escherichia coli BL21(DE3) Rossetta with fixed concentration of Spd and GSH and varying concentrations of ATP as substrate measured after 30 mins by Lineweaver-Burk double-reciprocal plot analysis. Put shortly:
as §2

The nature of series [17]: Mixed inhibition of N-terminal His6-tagged recombinant Leishmania infantum promastigotes (MCAN/ES/89/IPZ229/1/89) TryS expressed in Escherichia coli BL21(DE3) Rossetta with fixed concentration of ATP and GSH and varying concentrations of GspdSH as substrate measured after 30 mins by Lineweaver-Burk double-reciprocal plot analysis. Put shortly:
as §2

On to `CCCCCCCCCCCCCCCCOP(=O)([O-])OCC[N+](C)(C)C` [MILTEFOSINE], for which the values for the 50% effective concentration (EC50) in the series on Leishmania infantum [1] and with Leishmania infantum [2] were 0.5 µM and 0.7 µM, respectively. Moreover, in series [3], the CC50 at 72 h was greater than 75 µM. Further, the selectivity ratio in series [4] is greater than 107. Also, the result in the series with Leishmania infantum [5], in the series with Leishmania infantum [6] and in the series on Leishmania infantum [7] was Active. Further, the half-maximal inhibitory concentration (IC50) in [8] was 45.6 µM.

Regarding `CCCCCCCCCCCC(=O)NC(COC(=O)c1ccc(OCCN)c(OCCN)c1)COC(=O)c1cc(OCCN)c(OCCN)c(OCCN)c1` (stereo unspecified), the IC50 in [9] is 14.8 µM; in series [10], 13.4 µM; in series [11] it was 14.6 µM; in series [12] it was 9.9 µM; in series [13], 7.2 µM; in [14], 4.9 µM. Also, in series [15], the inhibitory constant (Ki) stood at 2.6 µM. Moreover, the values for the concentration for a half-maximal effect (EC50) in the series with Leishmania infantum [1] and in the series with Leishmania infantum [2] were 7.3 µM and 17.9 µM, respectively. In series [3], the half-maximal cytotoxic concentration (CC50) at 72 h is greater than 75 µM. Moreover, in series [4], the selectivity ratio is greater than 4.2.

On to `NCCCCc1cn(-c2ccc(-c3nc(-c4ccc(Oc5ccccc5)cc4)c(-c4ccccc4)s3)c(OCCN3CCNC3=O)c2)nn1`, for which the IC50 in series [9] is 14.8 µM; in [10] it was 8.7 µM; in series [11], 14.2 µM; in [12] it was 10.9 µM; in series [13] it was 16.2 µM; in series [14], 10.7 µM. Besides, the Ki in series [16] amounted to 5.4 µM; in series [15] it was 3.9 µM. Also, the results for the concentration giving a half-maximal response (EC50) in the series with Leishmania infantum [1] and in the series with Leishmania infantum [2] were 21.5 µM and 13.5 µM, respectively. For the same compound, the CC50 at 72 h in series [3] came out at 15.9 µM. Further, in series [4], the selectivity ratio was determined as 1.2.

Take `O=C(OC[C@H]1O[C@H](O[C@H]2O[C@H](COC(=O)c3cc(O)c(O)c(O)c3)[C@@H](OC(=O)c3cc(O)c(O)c(O)c3)[C@H](OC(=O)c3cc(O)c(O)c(O)c3)[C@H]2OC(=O)c2cc(O)c(O)c(O)c2)[C@H](OC(=O)c2cc(O)c(O)c(O)c2)[C@@H](OC(=O)c2cc(O)c(O)c(O)c2)[C@@H]1OC(=O)c1cc(O)c(O)c(O)c1)c1cc(O)c(O)c(O)c1`: the IC50 worked out at 4.4 µM in [9]; 5.4 µM in series [10]; 5.4 µM in [11]; 5.6 µM in [12]; 2.2 µM in series [13]; 2 µM in series [14]. Moreover, in series [17], the inhibitory constant (Ki) was 0.8 µM. In addition, the concentration giving a half-maximal response (EC50) with Leishmania infantum [1] is 43.7 µM.

Consider `CCCCCCCCCCCCCCCOc1cc(C[N+](C)(C)C2CCCC2)ccc1OCCCCCCCCCCCCCC`, for which the half-maximal inhibitory concentration (IC50) in series [9] stood at 9.8 µM; in [10] it was 8.9 µM; in [11], 8.7 µM; in series [12] it was 8.4 µM; in series [13] it was 7.5 µM; in series [14], 6 µM. For the same compound, in the series on Leishmania infantum [1], the EC50 was greater than 75 µM.

Consider `O=C(O[C@@H]1OC[C@@H](OC(=O)c2ccc(O)c(O)c2O)[C@@H](OC(=O)c2ccc(O)c(O)c2O)[C@H]1OC(=O)c1ccc(O)c(O)c1O)c1ccc(O)c(O)c1O`, for which the concentration for half-maximal inhibition (IC50) in [9] amounted to 5.4 µM; in [10], 7.1 µM; in [11], 6.7 µM; in [12] it was 4.7 µM; in series [13], 5.9 µM; in series [14], 5.1 µM. The half-maximal effective concentration (EC50) with Leishmania infantum [1] was determined as 47.6 µM.

Consider `CCCCCCCCCCCCCCOc1ccc(C[N+](C)(C)C2CCCC2)cc1OC`, for which the IC50 in [9] came out at 7.9 µM; in series [10], 7.3 µM; in series [11], 7.8 µM; in [12], 5.5 µM; in series [13], 7.1 µM; in series [14] it was 3.8 µM. The concentration for a half-maximal effect (EC50) in the series on Leishmania infantum [1] was determined as 0.4 µM; in the series with Leishmania infantum [2], 0.6 µM. The half-maximal cytotoxic concentration (CC50) at 72 h in series [3] was found to be 21.3 µM. Further, the selectivity ratio in series [4] is 35.5. The result in the series with Leishmania infantum [5], in the series on Leishmania infantum [6] and in the series with Leishmania infantum [7] was Active.

Broadly, the EC50 is the midpoint of the concentration-response curve. A word on the CC50: it is the concentration that lowers cell viability or growth by half. One may read the IC50 as the concentration that inhibits the measured activity by half. In general, Ki refers to the equilibrium dissociation constant of an inhibitor or competing ligand from its target.
